Calls of active or inactive are those of the source. The calls are words filed in the database; no cut-off is given here.
Assays:
Plasmodium falciparum [1] = test: Anti-parasitic activity against CQ-resistant Plasmodium falciparum W2 assessed as growth inhibition by measuring increase in LDH release after 72 hrs by spectrophotometric method; type: functional; settings: W2, 72 h
Method in brief: (§1)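 Asynchronous cultures (parasitemia 1–1.5%, 1% final hematocrit, human A+ RBCs) in RPMI 1640 with 1% AlbuMax, 0.01% hypoxanthine, 20 mM HEPES, 2 mM glutamine. Serial dilutions from DMSO stocks (final DMSO <1%). IC50 as mean ± SD of ≥3 experiments in duplicate.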

Plasmodium falciparum [2] = test: Anti-parasitic activity against CQ-sensitive Plasmodium falciparum D10 assessed as growth inhibition by measuring increase in LDH release after 72 hrs by spectrophotometric method; type: functional; settings: D10, 72 h; method in brief: as §1
HMEC-1 = test: Antiproliferative activity against SV40 large T-antigen 38 immortalized HMEC1 cells after 72 hrs by MTT assay; type: cell-based; settings: Homo sapiens, HMEC-1, 72 h
Method in brief: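 HMEC-1 cells (SV40 large T-antigen immortalized) grown in MCDB 131 with 10% fetal calf serum, 10 ng/mL EGF, 1 μg/mL hydrocortisone, 2 mM glutamine, penicillin/streptomycin, 20 mM Hepes. Treated with serial dilutions for 72 h; proliferation read by MTT. IC50 = dose inhibiting growth 50%; mean and SD of at least three experiments in duplicate.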

[3] = Selectivity index, ratio of IC50 for SV40 large T-antigen 38 immortalized HMEC1 cells to IC50 for CQ-resistant Plasmodium falciparum W2; type: toxicity; settings: human, read-out: Ratio IC50
[4] = Selectivity index, ratio of IC50 for SV40 large T-antigen 38 immortalized HMEC1 cells to IC50 for CQ-sensitive Plasmodium falciparum D10; type: toxicity; settings: human, read-out: Ratio IC50
[5] = Stability of the compound in RPMI 1640 medium at 1 uM up to 24 hrs by HPLC-MS/MS method; type: physicochemical
Escherichia coli [6] = test: Inhibition of Escherichia coli ClpB ATP hydrolysis activity at 1.5 uM after 15 mins by spectrophotometric method
Method in brief: (§2)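 E. coli ClpB (concentration as monomer) assayed at 37 °C in 100 mM Tris/HCl pH 8, 1 mM DTT, 1 mM EDTA, 10 mM MgCl2. Reaction started by adding ClpB to buffer holding compound (DMSO stock diluted in buffer) and 4 mM ATP. Inorganic phosphate released from ATP quantified; matching DMSO amounts as controls.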

Escherichia coli [7] = test: Inhibition of Escherichia coli ClpB ATP hydrolysis activity at 1.5 uM preincubated for 21 mins followed by ATP addition by spectrophotometric method
Method in brief: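 E. coli ClpB ATPase in 100 mM Tris/HCl pH 8, 1 mM DTT, 1 mM EDTA, 10 mM MgCl2, 37 °C. ClpB and compound (DMSO stock diluted in buffer) combined first; reaction started by adding ATP. ATP hydrolysis followed as inorganic phosphate generated; equivalent DMSO amounts served as controls.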

[8] = Half-life in human liver microsomes at 1 uM in presence of NADPH by HPLC-MS/MS method; type: ADME, microsome
Escherichia coli [9] = test: Inhibition of Escherichia coli ClpB ATP hydrolysis activity at 2 uM after 15 mins by spectrophotometric method; method in brief: as §2
[10] = Inhibition of recombinant histidine-tagged Plasmodium falciparum choline kinase expressed in Escherichia coli using choline as substrate after 30 mins by HTRF method
Plasmodium falciparum [11] = test: Antiparasitic activity against Plasmodium falciparum 3D7 infected in erythrocytes after 72 hrs by SYBR Green 1 dye-based assay; type: functional, cell-based; settings: 3D7, 72 h
Escherichia coli [12] = test: Inhibition of Escherichia coli ClpB ATP hydrolysis activity at 1.7 uM after 15 mins by spectrophotometric method; method in brief: as §2

Structure (SMILES)	IC50 (Plasmodium falciparum [1])	IC50 (Plasmodium falciparum [2])	other results
CC1CN(C(=O)c2cc3ccccc3[nH]2)CC(C)N1 (stereo unspecified)	> 15 µM	> 15 µM	
C[C@@H]1CN(C(=O)c2sc3cc(Cl)ccc3c2Cl)C[C@H](C)O1	2.09 µM	0.407 µM	
Cc1ccc2c(Cl)c(C(=O)N3C[C@@H](C)O[C@@H](C)C3)sc2c1	0.596 µM	0.086 µM	IC50 (HMEC-1): 201 µM; selectivity ratio [3]: 250 to 5000; selectivity ratio [4]: 250 to 5000
C[C@@H]1CN(C(=O)c2sc3ccccc3c2OCc2ccc(F)c(F)c2)C[C@H](C)O1	0.747 µM	0.141 µM	IC50 (HMEC-1): 97 µM; selectivity ratio [3]: 250 to 5000; selectivity ratio [4]: 250 to 5000
O=C(Nc1ccccc1)c1sc2ccccc2c1Cl	> 15 µM	> 15 µM	
CCc1c(C(=O)N2C[C@@H](C)O[C@@H](C)C2)sc2ccccc12	2.31 µM	0.682 µM	
CC1CN(C(=O)c2sc3ccccc3c2Cl)CC(C)N1 (stereo unspecified)	14.7 µM	4.91 µM	
O=C(c1sc2ccccc2c1Cl)N1CCOCC1	> 15 µM	> 15 µM	
COc1c(C(=O)N2C[C@@H](C)O[C@@H](C)C2)sc2ccccc12	1.73 µM	0.429 µM	
CC1CC(C)CN(C(=O)c2sc3ccccc3c2Cl)C1 (stereo unspecified)	0.461 µM	0.1 µM	IC50 (HMEC-1): 149 µM; selectivity ratio [3]: 250 to 5000; selectivity ratio [4]: 250 to 5000
C[C@@H]1CN(C(=O)c2cc3ccccc3o2)C[C@H](C)O1	> 15 µM	> 15 µM	
O=C(Nc1ccccn1)c1sc2ccccc2c1Cl	> 15 µM	> 15 µM	
C[C@@H]1CN(C(=O)c2cc3ccccc3[nH]2)C[C@H](C)O1	> 15 µM	> 15 µM	
C[C@@H]1CN(C(=O)c2sc3ccccc3c2Cl)C[C@@H](C)O1	2.69 µM	0.645 µM	IC50 (HMEC-1): 154 µM; selectivity ratio [3]: 250 to 5000; selectivity ratio [4]: 250 to 5000
C[C@@H]1CN(C(=O)c2cc3ccccc3s2)C[C@H](C)N1	> 15 µM	> 15 µM	
CN1CCN(C(=O)c2cc3ccccc3s2)CC1	> 15 µM	> 15 µM	
C[C@@H]1CN(C(=O)c2sc3ccccc3c2OCc2ccc(Cl)cc2)C[C@H](C)O1	0.728 µM	0.186 µM	IC50 (HMEC-1): 48 µM; selectivity ratio [3]: 250 to 5000; selectivity ratio [4]: 250 to 5000
C[C@@H]1CN(C(=O)c2sc3ccccc3c2N)C[C@H](C)O1	> 15 µM	8.76 µM	
CC(=O)N1CCN(C(=O)c2cc3ccccc3s2)CC1	7.75 µM	10.9 µM	

Structure (SMILES)	IC50 (Plasmodium falciparum [1])	IC50 (Plasmodium falciparum [2])	other results
O=C(NC12CC3CC(CC(C3)C1)C2)c1sc2ccccc2c1Cl	> 15 µM	> 15 µM	
C[C@@H]1CN(C(=O)c2sc3cc(F)ccc3c2Cl)C[C@H](C)O1	0.455 µM	0.074 µM	Stability [5]: Stable
CC1CN(C(=O)c2cc3ccccc3o2)CC(C)N1 (stereo unspecified)	> 15 µM	> 15 µM	
C[C@@H]1CN(C(=O)c2sc3ccccc3c2OCc2ccccc2)C[C@H](C)O1	0.142 µM	0.038 µM	inhibition (Escherichia coli [6]): inactive; inhibition (Escherichia coli [7]): inactive; IC50 (HMEC-1): 73 µM; selectivity ratio [3]: 250 to 5000; selectivity ratio [4]: 250 to 5000; half-life at 1 µM [8]: 2.1 min
C[C@@H]1CN(C(=O)c2sc3c(Cl)c(Cl)ccc3c2Cl)C[C@H](C)O1	7.44 µM	2.22 µM	
O=C(c1sc2ccccc2c1Cl)N1CCCCC1	> 15 µM	> 15 µM	
CC1CN(C(=O)c2sc3ccccc3c2Cl)CC(C)O1 (stereo unspecified)	0.26 µM		
C[C@@H]1CN(C(=O)c2nc3ccccc3s2)C[C@H](C)O1	> 15 µM	9.79 µM	
C[C@@H]1CN(C(=O)c2sc3ccccc3c2O)C[C@H](C)O1	> 15 µM	> 15 µM	
O=C(Nc1ccncc1)c1sc2ccccc2c1Cl	> 15 µM	> 15 µM	Stability [5]: Stable
C[C@@H]1CN(C(=O)c2cc3ccccc3s2)C[C@H](C)O1	8.54 µM	1.82 µM	
CCN(CC)CCCC(C)Nc1ccnc2cc(Cl)ccc12 (stereo unspecified) [CHLOROQUINE]			IC50 (HMEC-1): > 100 µM
CCN(CC)C(=O)c1sc2ccccc2c1Cl	> 15 µM	> 15 µM	
C[C@@H]1CN(C(=O)c2sc3ccccc3c2NCc2ccccc2)C[C@H](C)O1	9.77 µM	2.62 µM	
C[C@@H]1CN(C(=O)c2sc3ccccc3c2Cl)C[C@H](C)O1	0.184 µM	0.037 µM	inhibition (Escherichia coli [9]): inactive; IC50 (HMEC-1): 195 µM; Stability [5]: Stable; IC50 [10]: 6.3 µM; EC50 (Plasmodium falciparum [11]): 0.3 µM; selectivity ratio [3]: 250 to 5000; selectivity ratio [4]: 250 to 5000; half-life at 1 µM [8]: 40 min
O=C(c1cc2ccccc2s1)N1CCOCC1	> 15 µM	> 15 µM	
Cc1c(C(=O)N2C[C@@H](C)O[C@@H](C)C2)sc2ccccc12	0.753 µM	0.226 µM	IC50 (HMEC-1): 142 µM; selectivity ratio [3]: 250 to 5000; selectivity ratio [4]: 250 to 5000; inhibition (Escherichia coli [12]): inactive; half-life at 1 µM [8]: 44 min
COc1ccc(COc2c(C(=O)N3C[C@@H](C)O[C@@H](C)C3)sc3ccccc23)cc1	0.877 µM	0.146 µM	IC50 (HMEC-1): 83 µM; selectivity ratio [3]: 250 to 5000; selectivity ratio [4]: 250 to 5000

— ChEMBL document CHEMBL3997803, “Accepting the Invitation to Open Innovation in Malaria Drug Discovery: Synthesis, Biological Evaluation, and Investigation on the Structure-Activity Relationships of Benzo[b]thiophene-2-carboxamides as Antimalarial Agents” (J Med Chem, 2017)
